Laboratory results from ChEMBL document CHEMBL4251757 (J Med Chem, 2018).

How the values were obtained:
[1] = Half life in cynomolgus monkey plasma at 30 mg/kg administered via oral gavage by RP-HPLC analysis; type: ADME, organism-based, Macaca fascicularis
Procedure, shortened: (§1)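 Female cynomolgus monkeys (2.5–3.5 kg). Compound dissolved in EtOH at 75 mg/mL, diluted in 10 volumes of 20 mM NaHCO3 pH 8.0 (9.1% EtOH) and given by oral gavage; 4.4 mL/kg for 30 mg/kg, 2.2 mL/kg for lower doses. Blood drawn into heparin pre-dose and at 0.5, 1, 2, 4, 8, 12, 24 h, sometimes 3 and 7 days. Plasma diluted with 2 volumes MeOH plus internal standard, then RP-HPLC.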

[2] = AUC (0 to 24 hrs) in cynomolgus monkey plasma at 30 mg/kg administered via oral gavage by RP-HPLC analysis; type: ADME, organism-based, Macaca fascicularis; parameters: dose 30 mg/kg, time < 24 hr, route oral; procedure, shortened: as §1
[3] = Cmax in cynomolgus monkey plasma at 30 mg/kg administered via oral gavage by RP-HPLC analysis; type: ADME, organism-based, Macaca fascicularis; parameters: dose 30 mg/kg, route oral; procedure, shortened: as §1
[4] = Tmax in cynomolgus monkey plasma at 30 mg/kg administered via oral gavage by RP-HPLC analysis; type: ADME, organism-based, Macaca fascicularis; procedure, shortened: as §1
[5] = Plasma concentration in cynomolgus monkey at 30 mg/kg administered as oral gavage measured after 1 hr by RP-HPLC analysis; type: ADME, organism-based, Macaca fascicularis; procedure, shortened: as §1
[6] = Plasma concentration in cynomolgus monkey at 30 mg/kg administered as oral gavage measured after 8 hrs by RP-HPLC analysis; type: ADME, organism-based, Macaca fascicularis; procedure, shortened: as §1
[7] = Drug level in cynomolgus monkey plasma treated with 30 mg/kg 5-(5-Chloro-1-methyl-2-(6-phenylhexyl)-1H-indol-3-yl)-3-methyl-5-oxopentanoic Acid administered via oral gavage assessed as compound formation after 12 hrs by RP-HPLC analysis; type: ADME, organism-based, Macaca fascicularis; settings: in vivo
Procedure, shortened: (§2)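 Monkeys received 30 mg/kg by oral gavage in EtOH/20 mM NaHCO3 pH 8.0 vehicle. A plasma extract taken 12 h later was run by RP-HPLC on a C18 column (4 µm, 3.9 x 150 mm) with a 15-min gradient of 70–100% MeOH in H2O, both containing 0.02% HOAc. The tetramethylene analog served as internal standard.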

Oxoeicosanoid receptor 1 [8] = target: T1, Oxoeicosanoid receptor 1 (Homo sapiens, UniProt Q8TDS5); test: Antagonist activity at OXE receptor in human neutrophils assessed as inhibition of 5-oxo-ETE-induced calcium mobilization incubated for 2 mins followed by 5-oxo-ETE addition measured after 1 min by fluorescence assay; type: functional
T1 sequence (Q8TDS5 whole entry): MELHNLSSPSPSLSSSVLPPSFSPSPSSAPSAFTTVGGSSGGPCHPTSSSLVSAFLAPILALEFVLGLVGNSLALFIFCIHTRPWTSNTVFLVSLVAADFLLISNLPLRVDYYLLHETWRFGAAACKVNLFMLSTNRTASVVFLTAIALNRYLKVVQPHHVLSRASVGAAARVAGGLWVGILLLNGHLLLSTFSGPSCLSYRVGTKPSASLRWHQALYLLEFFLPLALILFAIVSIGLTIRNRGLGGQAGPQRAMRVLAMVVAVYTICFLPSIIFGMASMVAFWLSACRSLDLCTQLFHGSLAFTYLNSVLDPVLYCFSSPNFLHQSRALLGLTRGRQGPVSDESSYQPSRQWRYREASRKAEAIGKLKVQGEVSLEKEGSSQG
Procedure, shortened: (§3)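 Human neutrophils were isolated from healthy donors by dextran sedimentation and Ficoll-Paque centrifugation, then loaded with indo-1. Fluorescence was read at 37 °C in a stirred cuvette. Antagonist was added at various concentrations; 2 min later 5-oxo-ETE (10 nM) was added. Digitonin (final 0.1%) followed 1 min later to give maximal fluorescence.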

[9] = Drug metabolism in cynomolgus monkey plasma at 30 mg/kg administered via oral gavage assessed as metabolite (S)-5-(5-Chloro-2-((S)-1-hydroxy-6-phenylhexyl)-1-methyl-1Hindol-3-yl)-3-methyl-5-oxopentanoic acid formation after 12 hrs by RP-HPLC analysis; type: ADME, organism-based, Macaca fascicularis; settings: in vivo; procedure, shortened: as §2
Oxoeicosanoid receptor 1 [10] = target: T1, Oxoeicosanoid receptor 1; test: Antagonist activity at OXE receptor in human neutrophils assessed as inhibition of 5-oxo-ETE-induced calcium mobilization incubated for 2 mins followed by 5-oxo-ETE addition by fluorescence assay; type: functional; procedure, shortened: as §3
[11] = Half life in cynomolgus monkey plasma at 10 mg/kg administered via oral gavage by RP-HPLC analysis; type: ADME, organism-based, Macaca fascicularis; procedure, shortened: as §1
[12] = Cmax in cynomolgus monkey plasma at 15 mg/kg administered via oral gavage by RP-HPLC analysis; type: ADME, organism-based, Macaca fascicularis; parameters: dose 15 mg/kg, route oral
[13] = AUC (0 to 24 hrs) in cynomolgus monkey plasma at 15 mg/kg administered via oral gavage by RP-HPLC analysis; type: ADME, organism-based, Macaca fascicularis; parameters: time < 24 hr, dose 15 mg/kg, route oral
[14] = Cmax in cynomolgus monkey plasma at 10 mg/kg administered via oral gavage by RP-HPLC analysis; type: ADME, organism-based, Macaca fascicularis; parameters: dose 10 mg/kg, route oral; procedure, shortened: as §1
[15] = Plasma concentration in cynomolgus monkey at 30 mg/kg administered via oral gavage after 3 days by RP-HPLC analysis; type: ADME, organism-based, Macaca fascicularis; procedure, shortened: as §1
[16] = Cmax in cynomolgus monkey plasma at 5 mg/kg administered via oral gavage by RP-HPLC analysis; type: ADME, organism-based, Macaca fascicularis; parameters: dose 5 mg/kg, route oral; procedure, shortened: as §1
[17] = Tmax in cynomolgus monkey plasma at 2 mg/kg administered via oral gavage by RP-HPLC analysis; type: ADME, organism-based, Macaca fascicularis; procedure, shortened: as §1
[18] = Tmax in cynomolgus monkey plasma at 1 mg/kg administered via oral gavage by RP-HPLC analysis; type: ADME, organism-based, Macaca fascicularis; procedure, shortened: as §1
[19] = Plasma concentration in cynomolgus monkey at 30 mg/kg administered via oral gavage after 24 hrs by chiral-HPLC analysis; type: ADME, organism-based, Macaca fascicularis
Procedure, shortened: (§4)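 After oral gavage of racemate at 30 mg/kg, plasma C025 or its metabolite was isolated by RP-HPLC, then run by chiral HPLC on Cellulose-1 at 2 ml/min and 30 °C. Mobile phase was hexane/MeOH/HOAc 97.5:2.5:0.1 for parent and 97:3:0.1 for metabolite. Samples were taken at 4 h and 24 h; n=2 for enantiomer levels.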

[20] = Half life in cynomolgus monkey plasma at 15 mg/kg administered via oral gavage by RP-HPLC analysis; type: ADME, organism-based, Macaca fascicularis
[21] = Tmax in cynomolgus monkey plasma at 10 mg/kg administered via oral gavage by RP-HPLC analysis; type: ADME, organism-based, Macaca fascicularis; procedure, shortened: as §1
[22] = Tmax in cynomolgus monkey plasma at 15 mg/kg administered via oral gavage by RP-HPLC analysis; type: ADME, organism-based, Macaca fascicularis
[23] = Cmax in cynomolgus monkey plasma at 2 mg/kg administered via oral gavage by RP-HPLC analysis; type: ADME, organism-based, Macaca fascicularis; parameters: dose 2 mg/kg, route oral; procedure, shortened: as §1
[24] = AUC (0 to 24 hrs) in cynomolgus monkey plasma at 5 mg/kg administered via oral gavage by RP-HPLC analysis; type: ADME, organism-based, Macaca fascicularis; parameters: dose 5 mg/kg, time < 24 hr, route oral; procedure, shortened: as §1
[25] = Half life in cynomolgus monkey plasma at 2 mg/kg administered via oral gavage by RP-HPLC analysis; type: ADME, organism-based, Macaca fascicularis; procedure, shortened: as §1
[26] = Half life in cynomolgus monkey plasma at 1 mg/kg administered via oral gavage by RP-HPLC analysis; type: ADME, organism-based, Macaca fascicularis; procedure, shortened: as §1
[27] = Drug metabolism in cynomolgus monkey plasma at 30 mg/kg administered via oral gavage assessed as metabolite (R)-5-(5-Chloro-2-((S)-1-hydroxy-6-phenylhexyl)-1-methyl-1Hindol-3-yl)-3-methyl-5-oxopentanoic acid formation after 4 hrs by chiral-HPLC analysis; type: ADME, organism-based, Macaca fascicularis; settings: in vivo; procedure, shortened: as §4
[28] = AUC (0 to 24 hrs) in cynomolgus monkey plasma at 2 mg/kg administered via oral gavage by RP-HPLC analysis; type: ADME, organism-based, Macaca fascicularis; parameters: dose 2 mg/kg, time < 24 hr, route oral; procedure, shortened: as §1
[29] = AUC (0 to 24 hrs) in cynomolgus monkey plasma at 10 mg/kg administered via oral gavage by RP-HPLC analysis; type: ADME, organism-based, Macaca fascicularis; parameters: time < 24 hr, dose 10 mg/kg, route oral; procedure, shortened: as §1
[30] = Plasma concentration in cynomolgus monkey at 30 mg/kg administered via oral gavage after 7 days by RP-HPLC analysis; type: ADME, organism-based, Macaca fascicularis; procedure, shortened: as §1
[31] = Tmax in cynomolgus monkey plasma at 5 mg/kg administered via oral gavage by RP-HPLC analysis; type: ADME, organism-based, Macaca fascicularis; procedure, shortened: as §1
[32] = AUC (0 to 24 hrs) in cynomolgus monkey plasma at 1 mg/kg administered via oral gavage by RP-HPLC analysis; type: ADME, organism-based, Macaca fascicularis; parameters: time < 24 hr, dose 1 mg/kg, route oral; procedure, shortened: as §1
[33] = Half life in cynomolgus monkey plasma at 5 mg/kg administered via oral gavage by RP-HPLC analysis; type: ADME, organism-based, Macaca fascicularis; procedure, shortened: as §1
[34] = Cmax in cynomolgus monkey plasma at 1 mg/kg administered via oral gavage by RP-HPLC analysis; type: ADME, organism-based, Macaca fascicularis; parameters: dose 1 mg/kg, route oral; procedure, shortened: as §1

CCCCCCc1cc2ccc(Cl)cc2n1C(=O)CC(C)CC(=O)O (racemic)
half-life [1]: 1.2 h | AUC(0-t) at 24 h [2]: 55 µM·h | Cmax [3]: 27 µM | Tmax [4]: 0.9 h | concentration at 1 h [5]: > 25 µM | concentration at 8 h [6]: < 0.5 µM

CC(CC(=O)O)CC(=O)c1c(C(O)CCCCCc2ccccc2)n(C)c2ccc(Cl)cc12 (configuration not stated)
Drug uptake [7]: Active

CC(CC(=O)O)CC(=O)c1c(CCCCCCc2ccccc2)n(C)c2ccc(Cl)cc12 (racemic)
IC50 (Oxoeicosanoid receptor 1 [8]): 0.28 nM | half-life [1]: 7.4 h | AUC(0-t) at 24 h [2]: 1250 µM·h | Cmax [3]: 108 µM | Tmax [4]: 2.5 h | Drug metabolism [9]: Metabolite_Detected

CC(CC(=O)O)CC(=O)n1c(CCCCCCc2ccccc2)cc2ccc(Cl)cc21 (configuration not stated)
IC50 (Oxoeicosanoid receptor 1 [8]): 12 nM

CCCCC/C=C\C[C@H](O)/C=C/C=C\C=C\C(=O)CCCC(=O)O
IC50 (Oxoeicosanoid receptor 1 [10]): 500 nM

CC(CC(=O)O)CC(=O)n1c(CCCc2ccccc2)cc2ccc(Cl)cc21 (configuration not stated)
IC50 (Oxoeicosanoid receptor 1 [8]): 210 nM

C[C@H](CC(=O)O)CC(=O)c1c(CCCCCCc2ccccc2)n(C)c2ccc(Cl)cc12
IC50 (Oxoeicosanoid receptor 1 [8]): 0.12 nM | half-life [11]: 2.8 h | Cmax [12]: 32 µM | half-life [1]: 3.5 h | AUC(0-t) at 24 h [13]: 169 µM·h | AUC(0-t) at 24 h [2]: 684 µM·h | Cmax [14]: 35 µM | concentration at 72 h [15]: 0.16 µM | Cmax [3]: 106 µM | Tmax [4]: 1.3 h | Cmax [16]: 18 µM | Tmax [17]: 0.7 h | Tmax [18]: 0.7 h | concentration at 24 h [19]: 1 µM | half-life [20]: 3.4 h | Tmax [21]: 1.2 h | Tmax [22]: 0.8 h | Cmax [23]: 7.8 µM | AUC(0-t) at 24 h [24]: 78 µM·h | half-life [25]: 1.1 h | half-life [26]: 0.9 h | Drug metabolism [27]: Metabolite_Detected | AUC(0-t) at 24 h [28]: 26 µM·h | AUC(0-t) at 24 h [29]: 171 µM·h | concentration at 168 h [30]: 0.04 µM | Tmax [31]: 1.2 h | Drug uptake [7]: Active | AUC(0-t) at 24 h [32]: 13 µM·h | half-life [33]: 1.9 h | Cmax [34]: 4.5 µM

CC(CC(=O)O)CC(=O)n1c(CCCCc2ccccc2)cc2ccc(Cl)cc21 (configuration not stated)
IC50 (Oxoeicosanoid receptor 1 [8]): 18 nM

CCCCCCc1c(C(=O)CC(C)CC(=O)O)c2cc(Cl)ccc2n1C (racemic)
IC50 (Oxoeicosanoid receptor 1 [8]): 17 to 26 nM | half-life [1]: 0.7 h | AUC(0-t) at 24 h [2]: 198 µM·h | Cmax [3]: 121 µM | Tmax [4]: 0.6 h
